From ChEMBL document CHEMBL4513216, “Probing the Open Global Health Chemical Diversity Library for Multistage-Active Starting Points for Next-Generation Antimalarials” (ACS Infect Dis, 2020)

Assay: Toxicity liver stage against HepG2, at 10uM
Format: cell-based
Design: test concentration 10 uM, cell line HepG2-A16-CD81EGFP
Conditions: human, HepG2-A16-CD81EGFP cells; read-out: INHIBITION
How it was run: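 Uninfected HepG2-A16-CD81EGFP cells, 3 × 10^3 per well, 1536-well, plated on prespotted compound at 10 μM final, parasite-free screening media added to match infected plates; puromycin 10 μM positive, DMSO 0.5% negative; run in parallel with 48 h PbLuc assay at 37 °C, 5% CO2; viability by CellTiter-Glo luminescence, normalized to controls.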

SMILES	cytotoxicity at 10 µM
COc1cc(Cl)cc(C(=O)N2CCC3(CCCNC3)C2)c1 (stereo not drawn)	-7%
CCc1cccc(OCCCN(C)C(=O)CN2CCNC2=O)c1	-2.48%
O=C(Nc1ccccn1)c1csc(NC2CCCC2)n1	9.09%
CC(C)c1nccn1C1CCCN(C(=O)c2ccn(C)c(=O)c2)C1 (stereo not drawn)	7.35%
Cc1ccc(C2CCCN(C(=O)c3cnn(C)c3)C2)nc1 (stereo not drawn)	-25.8%
CCN(C)c1ccc(C(=O)NCCCc2ccccn2)cn1	-43.7%
CC(C)(C)c1cc(CN2CCOC(CN)C2)n[nH]1 (stereo not drawn)	-12.1%
O=C(NCc1cccnc1)[C@@H]1C[C@@H]2CCN(c3ncc(F)cn3)C[C@@H]2O1	-72.1%
c1c[nH]c2nc(C3CCNC3)nc-2c1 (stereo not drawn)	10.3%
CNc1ncc(CN(C)C(=O)CCc2cc3n(n2)CCCNC3)cn1	-13.5%
O=c1c2cccc(Cl)c2ncn1C1CCNC1 (stereo not drawn)	-41.2%
CC(=O)N1CCOC(c2nc(N(C)C)ncc2-c2cccc(F)c2)C1 (stereo not drawn)	-27.5%
Cn1cccc(NC(=O)NCc2cccc(CO)c2)c1=O	-55.5%
N#Cc1ccc(CN2CCCCC2Cn2cncn2)c(F)c1 (stereo not drawn)	-1.34%
Cc1noc(C)c1C(=O)NCCSCc1cccs1	-4.89%
Cc1nnc2ccc(N3CCC4(CCOC4)C3)nn12 (stereo not drawn)	4.29%
Cc1nc(N2CCN(C(=O)c3ccccc3)CC2)cc(-n2ccnc2)n1	0.0237%
Nc1ncc(CN2C[C@H](C3CC3)[C@@H](N)C2)cn1	-44.6%
CNC(=O)c1ncn2c1CN(CCC(C)C)S(=O)(=O)c1ccccc1-2	-78.8%
Cc1ncsc1CCN(C)Cc1ccc(CO)o1	-15.3%
Cc1ccc(CC(=O)N2CC[C@@H]3NC(=O)CC[C@@H]32)cc1	1.49%
COc1ccc(C(=O)N2C[C@@H](C(=O)O)[C@H](c3ccccc3C)C2)c(O)c1	-4.31%
CC(C)NC(=O)N1CCCn2cnc(CO)c2C1	-151%

SMILES	cytotoxicity at 10 µM
Cn1ccnc1C(O)c1ccccc1N1CCN(Cc2ccsc2)CC1 (stereo not drawn)	3.19%
CCOCc1ccc(NC(=O)C(C)C)cc1	2.25%
Cn1ccc(CNC(=O)N2CCC(C3(C)OCCO3)CC2)c1	3.15%
CN(C)C(=O)c1c[nH]nc1C1CCN(S(=O)(=O)c2ccccc2)CC1	-0.358%
CCN(CC)c1nc2ccsc2c(=O)n1CCC(=O)NCc1cccs1	-5.27%
Cc1cnn(C2CCCN(C(=O)c3sccc3-n3cnnn3)C2)c1 (stereo not drawn)	-8.72%
O=C(CN1C(=O)CCNC1=O)N1CCOC(c2ccc(Cl)c(Cl)c2)C1 (stereo not drawn)	6.28%
NC(=O)N1CCCC(C(=O)NCc2noc(Cc3ccccc3)n2)C1 (stereo not drawn)	2.4%
COc1ccc(-c2cc(N)on2)cc1	-12.8%
CCc1ccccc1OCCN(C)C(=O)CN1CCCC1	-50.4%
O=C(NC1CCN(C2CC2)C1)c1cn(-c2ccc(F)cc2)nn1 (stereo not drawn)	-2.25%
Fc1ccc(C(NCc2nnc(C3CC3)o2)C2CCC2)cc1 (stereo not drawn)	-48.1%
CCOC[C@@]12CCC[C@@H]1CN(C(=O)COc1ccccc1OC)C2	-106%
CCCNC(=O)C(C)n1nc(-c2ccc(C)o2)cc(N)c1=O (stereo not drawn)	-1.15%
CC(C)(C)OC(=O)N1CCn2c(nnc2C2CCCNC2)C1 (stereo not drawn)	-1.58%
COc1ncccc1NC(=O)C1CCS(=O)(=O)C1 (stereo not drawn)	-4.48%
COCCNC(=O)[C@H]1C[C@@H]2CCN(c3ccncn3)C[C@H]2O1	2.4%
Cc1ccc(C(=O)N2CC(Oc3ccccc3C)C2)s1	17.1%
CN1CCC(Oc2ccc(NC(=O)c3ccccc3Br)cc2)CC1	-15.6%
CC(C)(CNC(=O)c1ccco1)CNC(=O)c1ccco1	-3.97%
Cc1cccc(C(=O)N2CC(=O)N(c3ccccc3Cl)CC2C)n1 (stereo not drawn)	-7.25%
COCCn1cc(NCc2cn(C)nc2-c2ccncc2)cn1	2.03%
O=S(=O)(CCCN1CCc2c(ncn2C2CC2)C1)c1ccccc1	-3.33%

SMILES	cytotoxicity at 10 µM
Cc1cnn(CCNCc2ccccc2C#N)c1	-9.14%
CN(Cc1cnn(C)c1)C(=O)Nc1cccnc1-n1cccn1	-1.32%
COC(=O)c1cccc(C(=O)NCc2ccc(C)o2)n1	11.5%
O=C1CC2(CCCC2)CC(=O)N1CCn1cnnc1	-0.54%
CCCSCC(=O)N1CCCC(c2nccn2Cc2ccncc2)C1 (stereo not drawn)	4.69%
Cc1cc(O)nc(C2CCCN(Cc3ccncc3)C2)n1 (stereo not drawn)	-2.81%
NC(=O)N1CCCC(C(=O)NCCOc2ccc3c(c2)OCO3)C1 (stereo not drawn)	-102%
NC(=O)C1CCN(C(=O)NCc2ccccc2-n2cccn2)CC1	-11.1%
Cc1cc(Cc2ccccc2C)cc(C2CCCNC2)n1 (stereo not drawn)	-3.59%
Cc1ccc(CN(C)C(=O)c2scnc2C)cc1	-6.8%
COCc1cc(N2CCOC(c3ccc(Cl)cc3)C2)ncn1 (stereo not drawn)	1.92%
COCCCN1CCC(c2nc3c([nH]2)CC(C)(C)CNC3=O)C1 (stereo not drawn)	0.0531%
CN1CCN(Cc2cn3c(n2)CN(Cc2cccc(F)c2)CC3)CC1	-125%
Cc1nn(-c2ccccc2)c(C)c1CNC1CCc2ncnn2C1 (stereo not drawn)	2.87%
CC(Cc1cn(CCc2n[nH]c(=O)[nH]2)nn1)c1ccccc1 (stereo not drawn)	-0.591%
CC(C)c1nc(C2CCCN2C(=O)c2nccnc2N)no1 (stereo not drawn)	-1.96%
COc1ccc(-c2noc(C(N)CCSC)n2)cc1OC (stereo not drawn)	11.2%
Cc1ccc(-c2cn3c(n2)CO[C@@H](CNCc2cnn(C)c2)C3)cc1	-1.23%
Cc1ccc2c(c1)c(C)cc(=O)n2CCC#N	5.81%
COc1ccc(CN2CCN(C(=O)c3ccc(C)n3C)CC2)cc1	-0.0113%
Cc1noc(C)c1CNc1ccc2nc(C3CC3)sc2c1	10.8%
CC(C)NC(=O)[C@@H]1C[C@H]2OCC[C@H]2N(Cc2ccc3ccccc3n2)C1	-66.8%
CN(CCO)c1nc(-c2ccccn2)nc2c1CCNC2	-4.12%

SMILES	cytotoxicity at 10 µM
CCC1CN(CCCO)c2ccccc2O1 (stereo not drawn)	-7.24%
CN(Cc1cc(-c2ccccc2)no1)C(=O)CNS(C)(=O)=O	0.0288%
CC(C)C(Sc1nnc(C2CC2)n1C1CC1)C(=O)NCc1cccnc1 (stereo not drawn)	-11.2%
Cc1noc(C)c1CN1CC[C@@H]2O[C@H](COCC3CC3)CC[C@@H]21	5.65%
Cc1nc(N(C)C)ncc1C(=O)N[C@H]1Cc2ccccc2[C@@H]1N	1.81%
COC(=O)c1ccccc1C(=O)N(CCN(C)C)Cc1sccc1C	-129%
O=C(c1cnccn1)N1CCC2(CCN(Cc3ccsc3)CC2)CC1	1.2%
CCn1cc(CN2CCC(c3ccncc3)CC2)cc1C#N	-5.38%
O=C(CCC1CCCC1)NCCn1nc(C2CCNC2)c2cccnc21 (stereo not drawn)	-2.83%
Cn1c(Cn2ccnc2)nnc1C1CCCN(Cc2ccncc2)C1 (stereo not drawn)	12.1%
CS(=O)(=O)c1ncc(CN2CCCC(C(N)=O)C2)n1CC1CCCCC1 (stereo not drawn)	-2.35%
CCc1cnc(N)nc1N1CCN(C(C)=O)CC1	-51.7%
CCCN(CC1COc2ccccc2O1)C(=O)c1ncoc1CC (stereo not drawn)	-42.2%
Cc1cc(C)nc(Nc2nccnc2C2CCCN(CCO)C2)n1 (stereo not drawn)	-0.0399%
O=C(O)c1cc2c(nc1N1CCOCC1)CCN(C1CCOC1)CC2 (stereo not drawn)	6.68%
CCOc1ncccc1C(=O)N1CCCC(n2nc(C)cc2C)C1 (stereo not drawn)	-5.54%
CCOCCN1CCN(Cc2cccc(C(=O)N(C)C)c2)CC1	-13.5%
O=C([C@H]1C[C@H]2OCC[C@H]2N(Cc2cccnc2)C1)N1CCCCO1	-69.8%
CNC(=O)CNC(=O)NCc1cc2c(s1)CCC(C)(C)C2	4.08%
CCc1n[nH]c(C2CN(C(=O)Cc3cccs3)CCO2)n1 (stereo not drawn)	2.83%
COc1ccc(Cl)cc1NC(=O)CCNc1ccc(C#N)cn1	2.59%
CCn1c(C)nc2cc(NC(=O)CC3CCN(S(C)(=O)=O)CC3)ccc21	4.39%
Cc1ccc(CC(=O)N2CCN(C3CCOC3=O)CC2)cc1 (stereo not drawn)	-18.7%

SMILES	cytotoxicity at 10 µM
Cc1noc(C)c1CN1CCCC2(C1)CN(c1nccs1)CCO2 (stereo not drawn)	8.47%
COCCCS(=O)(=O)N1CCN(C(C)(C)CO)CC1	-6.46%
CN(C)Cc1nc(-n2cnc(C(=O)NCC3CC3)c2)n2ccccc12	1.55%
CC(C)N1CCN(C)CC1c1nnc2ccc(C(=O)N3CCCC3)cn12 (stereo not drawn)	-145%
Cc1cnn(CC(C)NCc2ccncc2)c1 (stereo not drawn)	-2.81%
Cc1nn(CCO)c(C)c1CNC1CCOc2ccccc21 (stereo not drawn)	14.4%
Cc1ccc(CNC(=O)NCC(=O)NC(C)(C)C)c(N2CCCC2)c1	5.68%
COC1CCN(c2ccc(NC(=O)Cn3cccc3)cc2)CC1	2.99%
CCOCC(O)CN1CCN(C(=O)c2cccc3[nH]ncc23)CC1 (stereo not drawn)	-12.8%
Cn1cc(NC(=O)CNC(=O)N2CCN(c3ccc(F)cc3)CC2)cn1	2.27%
C=C1C(C)(C)[C@@H]2CC[C@]1(C(=O)N1CCC(n3cc(CCO)nn3)CC1)C2	-4.28%
CN1CCCN(C[C@@H]2CN(C(=O)CC3CCC3)C[C@@H]2CO)CC1	-9.11%
Cn1nc2c(cc1=O)CN(Cc1nc(-c3ccco3)no1)CC2	1.22%
CCCc1n[nH]c(C2CN(C(=O)c3ccc4c(c3)COC4)CCO2)n1 (stereo not drawn)	-12.4%
CC(=O)N1CCC(Oc2ccc(Cl)cc2C(=O)N2CCCO2)CC1	15.3%
CCc1nnc(N2CCN(c3ccccc3)C(=O)C2)o1	-8.74%
Clc1cccc(-n2cnnn2)c1N1CCOCC1	9.43%
CN(Cc1cnn(C)c1)C(=O)NCc1cc(Br)cs1	-10.1%
Cn1cc(N2CCC3(CCN(Cc4cccnc4)C3)C2=O)cn1 (stereo not drawn)	3.63%
CCC(CC)n1ncc(C(=O)NS(=O)(=O)c2ccsc2)c1C	-3.01%
CC(C)c1cc(CNC(=O)N2CCC(Cc3cnn(C)c3)C2)on1 (stereo not drawn)	-10.9%
